In ChEMBL document CHEMBL4732082, “Development of novel benzimidazole-derived neddylation inhibitors for suppressing tumor growth invitro and invivo” (Eur J Med Chem, 2021) one finds Activity, inhibition and IC50 data, which are given here for 1 compound.

The source made the active and inactive calls. The calls are words filed in the database; no cut-off is given here.

The subject of series [1] is A549. In words: Induction of apoptosis in human A549 cells assessed as early apoptotic cells at 20 uM after 48 hrs by Annexin V-FITC/PI double staining based flow cytometric analysis (reference value: 2.04%). Type of series: functional. For orientation: In flow cytometry, cells or beads pass a laser one at a time.
Series [2] relates to A549. Kind of series: Induction of apoptosis in human A549 cells assessed as early apoptotic cells at 10 uM after 48 hrs by Annexin V-FITC/PI double staining based flow cytometric analysis (reference value: 2.04%). The format is functional.
The subject of series [3] is A549. Kind of series: Induction of apoptosis in human A549 cells assessed as late apoptotic cells at 10 uM after 48 hrs by Annexin V-FITC/PI double staining based flow cytometric analysis (reference value: 4.62%). The format is functional.
For series [4], the target named is T1, NEDD8-activating enzyme E1 regulatory subunit (Homo sapiens) (UniProt Q13564).
T1 sequence (whole entry): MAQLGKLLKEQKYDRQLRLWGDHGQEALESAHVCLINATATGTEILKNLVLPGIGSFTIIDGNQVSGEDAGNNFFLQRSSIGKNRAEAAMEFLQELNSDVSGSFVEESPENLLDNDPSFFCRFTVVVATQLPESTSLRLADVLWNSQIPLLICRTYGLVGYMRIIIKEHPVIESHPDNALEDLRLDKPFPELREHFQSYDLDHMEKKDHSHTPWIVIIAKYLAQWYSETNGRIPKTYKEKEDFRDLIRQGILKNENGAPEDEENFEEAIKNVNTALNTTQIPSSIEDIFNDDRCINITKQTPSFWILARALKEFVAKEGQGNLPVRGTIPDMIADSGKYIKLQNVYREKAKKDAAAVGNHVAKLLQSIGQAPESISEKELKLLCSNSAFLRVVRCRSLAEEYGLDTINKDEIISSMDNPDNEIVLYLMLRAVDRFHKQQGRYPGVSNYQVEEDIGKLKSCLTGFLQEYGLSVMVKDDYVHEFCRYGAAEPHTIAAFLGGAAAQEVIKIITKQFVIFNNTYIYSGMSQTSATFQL
Kind of series: Inhibition of NAE (unknown origin)-mediated neddylation assessed as suppression of cullin1-Nedd8 adduct formation at 25 uM preincubated for 10 mins followed by ATP addition and measured after 30 mins by immunoblot analysis relative to control. The note with it: time 40.0 min.

The test system of series [5] is A549. Kind of series: Induction of apoptosis in human A549 cells assessed as late apoptotic cells at 40 uM after 48 hrs by Annexin V-FITC/PI double staining based flow cytometric analysis (reference value: 4.62%). Type of series: functional.
The target of series [6] is T1, NEDD8-activating enzyme E1 regulatory subunit (Homo sapiens). In words: Inhibition of NAE-mediated neddylation in human A549 cells assessed as suppression of cullin1-Nedd8 adduct formation at 12.5 to 25 uM measured after 6 to 12 hrs by Western blot analysis. The format is cell-based. The note with it: dose 12.5-25 µM, time 6-12 hrs. Summed up:
(§1)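 A549 cells were treated 6 or 12 h with graded concentrations (4.5–75 μM) against a 0.1% DMSO control. Cells were washed in cold PBS, lysed in RIPA on ice and cleared by centrifugation, and protein was normalized. Cullin-Nedd8 was resolved on non-reducing SDS-PAGE and Wee1/p27 under reducing conditions, then detected by Western blot.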

Series [7] in a line: Cytotoxicity against human […] cells incubated for 48 hrs by CCK-8 assay. The format is cell-based. Summed up:
(§2)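 Cells from ATCC, passaged six times, grown in DMEM with 10% FBS and penicillin/streptomycin at 37 °C under 5% CO2. Seeded at 2500 cells/well, cultured overnight, treated 48 h, viability read by CCK-8. Run in triplicate; values are the mean of three experiments.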
(In general: Tetrazolium dyes change colour on reduction, which living cells bring about.)

Series [8] has as its system A549. Kind of series: Induction of apoptosis in human A549 cells assessed as increase in PARP cleavage at 12.5 uM by Western blot analysis. The format is functional, cell-based.
The test system of series [9] is A549. In words: Antiproliferative activity against human A549 cells incubated for 48 hrs by CCK-8 assay. Particulars: A549, 48 h. The format is functional, cell-based. In a few lines: as §2
The subject of series [10] is A549. Kind of series: Induction of apoptosis in human A549 cells assessed as necrotic cells at 40 uM after 48 hrs by Annexin V-FITC/PI double staining based flow cytometric analysis (reference value: 1.57%). The format is functional.
For series [11], the system named is A549. Kind of series: Induction of apoptosis in human A549 cells assessed as necrotic cells at 10 uM after 48 hrs by Annexin V-FITC/PI double staining based flow cytometric analysis (reference value: 1.57%). The format is functional.
The nature of series [12]: Toxicity in nude mouse assessed as effect on body weight at 30 mg/kg, qd after 24 days. The format is organism-based. The note with it: in vivo, 576 h, time 24 day. In a few lines:
(§3)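 Female nude mice were inoculated subcutaneously with 2×10^6 A549 cells in 0.1 mL PBS. At tumor volume 70–100 mm³, mice were randomized into 5 groups of 6. Dosing was ip or oral gavage, once daily on a 5-days-on/2-days-off schedule, with 10% 2-hydroxypropyl-β-cyclodextrin/water as vehicle control. Body weight and tumor volume were measured every two days; tumors were weighed at sacrifice. Significance by two-tailed Student's t-test.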

Series [13] concerns A549. In words: Induction of p27 accumulation in human A549 cells at 50 uM incubated for 6 to 12 hrs by Western blot analysis. Type of series: functional, cell-based. Particulars: time 6-12 hrs. In a few lines:
as §1
For orientation: Immunoblotting shows a protein as a band on a membrane.

The test system of series [14] is A549. In words: Induction of Wee1 accumulation in human A549 cells at 50 uM incubated for 6 to 12 hrs by Western blot analysis. Type of series: functional, cell-based. Particulars: time 6-12 hrs. Summed up:
as §1

In series [15] the test system is A549. In words: Antitumor activity against human A549 cells xenografted in nude mouse assessed as decrease in tumor volume at 30 mg/kg, ip qd for 5 days on and 2 days off dosing and measured after 24 days post-treatment. Type of series: functional, organism-based. Particulars: time 24.0 day. Summed up:
as §3

Series [16] addresses T1, NEDD8-activating enzyme E1 regulatory subunit (Homo sapiens). Kind of series: Inhibition of NAE-mediated neddylation in human A549 cells assessed as suppression of cullin5-Nedd8 adduct formation at 12.5 to 25 uM measured after 6 to 12 hrs by Western blot analysis. The format is cell-based. The note with it: dose 12.5-25 µM, time 6-12 hrs. In a few lines: as §1
For series [17], the target named is T2, NEDD8-activating enzyme E1 catalytic subunit (Homo sapiens, UniProt Q8TBC4).
T2 sequence (Q8TBC4 whole entry): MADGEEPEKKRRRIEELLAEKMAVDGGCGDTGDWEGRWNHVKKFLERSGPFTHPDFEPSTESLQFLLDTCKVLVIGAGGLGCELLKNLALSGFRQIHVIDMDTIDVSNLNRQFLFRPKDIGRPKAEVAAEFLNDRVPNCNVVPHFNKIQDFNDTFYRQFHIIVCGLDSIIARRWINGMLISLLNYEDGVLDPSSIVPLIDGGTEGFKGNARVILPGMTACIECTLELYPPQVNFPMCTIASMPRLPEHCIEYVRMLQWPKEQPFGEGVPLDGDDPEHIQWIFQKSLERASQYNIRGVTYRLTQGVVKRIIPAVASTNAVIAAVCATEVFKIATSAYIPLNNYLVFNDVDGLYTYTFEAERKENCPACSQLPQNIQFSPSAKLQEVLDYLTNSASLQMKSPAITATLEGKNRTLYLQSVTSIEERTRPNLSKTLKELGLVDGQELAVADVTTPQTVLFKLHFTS
Kind of series: Inhibition of NAE (unknown origin)-mediated neddylation assessed as suppression of cullin1-Nedd8 adduct formation preincubated for 10 mins followed by ATP addition and measured after 30 mins by immunoblot analysis.

The test system of series [18] is A549. In words: Antitumor activity against human A549 cells xenografted in nude mouse assessed as inhibition of tumor growth at 60 mg/kg, po qd for 5 days on and 2 days off dosing and measured after 24 days post-treatment. Type of series: functional, organism-based. The note with it: time 24.0 day. In a few lines:
as §3

The target in series [19] is T1, NEDD8-activating enzyme E1 regulatory subunit (Homo sapiens). Kind of series: Inhibition of NAE-mediated neddylation in human A549 cells assessed as suppression of cullin2-Nedd8 adduct formation at 12.5 to 25 uM measured after 6 to 12 hrs by Western blot analysis. Type of series: cell-based. The note with it: dose 12.5-25 µM, time 6-12 hrs. Summed up:
as §1

By inhibition is commonly meant the drop in the measured response relative to a control, in per cent. For orientation: IC50 means the midpoint of a concentration-inhibition curve. `CCOc1nc2cccc(C(=O)NCCc3ccc(Cl)cc3Cl)c2n1Cc1ccc(-c2ccccc2-c2nnn[nH]2)cc1`: the Activity in the series on A549 [1] turned out to be 18.6%; in the series on A549 [2] it was 2.04%; with A549 [3], 4.62%; in the series with A549 [5], 3.71%; in the series with A549 [10], 1.02%; in the series with A549 [11] it was 1.57%. The Activity result in [12] is “Non-Toxic”. For the same compound, the inhibition in series [4] was determined as 86.4%. Also, the inhibition result in [6], in series [16] and in [19] was “Active” each time. The results for the IC50 (in series [7]; in the series on A549 [9]; in series [17]) were 76.1 µM, 20.4 µM and 5.51 µM, respectively. For the same compound, the result in the series on A549 [8], with A549 [13], with A549 [14], in the series with A549 [15] and with A549 [18] was Active.
